Consider 9 compounds from ChEMBL document CHEMBL2331304, “N1,N3-disubstituted uracils as nonnucleoside inhibitors of HIV-1 reverse transcriptase” (Bioorg Med Chem, 2013).

pEC50, pKi: −log10 of the molar value. Activity calls are given as the source filed them. The rule behind the calls is not given here.

Data set [1] addresses Human immunodeficiency virus type 1 reverse transcriptase (Human immunodeficiency virus 1, UniProt Q72547). In words: Non-competitive inhibition of wild type HIV1 reverse transcriptase p66/p51 after 30 mins by liquid scintillation counting.
Data set [2] can be described thus: Selectivity index, ratio of CC50 for human MT4 cells to EC50 for HIV1 3B infected in human MT4 cells. Particulars: MT4 cells (uninfected for CC50; HIV-1 3B infected for EC50). In kind it is toxicity, cell-based.
The subject of the next data set is MT4. In words: Cytotoxicity against human MT4 cells after 4 days by MTT assay. In kind it is cell-based. Particulars: mt4, 96 h. Background: Tetrazolium dyes change colour on reduction, which living cells bring about.
Data set [3] concerns Human immunodeficiency virus 1. Description: Antiviral activity against HIV1 3B infected in human MT4 cells assessed as inhibition of virus-induced cytopathic effect after 4 days by MTT assay. The note with it: Human immunodeficiency virus 1, 3B, MT4, 96 h. The data set is classed as functional, organism-based. The gist of the method: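 HIV-1 in MT-4 cells at 1 × 10^5 cells/ml, infected at MOI 0.02 (virus stock titrated as CCID50), then plated immediately onto varying compound concentrations. After 4 days at 37 °C, viable cells counted by MTT.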

The next data set relates to Human alphaherpesvirus 3. In words: Antiviral activity against Varicella zoster virus. The data set is classed as functional, organism-based. The gist of the method:
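VZV strain Oka and the TK− strain 07-1 were inoculated at 20 PFU onto confluent cell monolayers in the presence of varying compound concentrations. Plaque formation was recorded once complete in untreated infected controls.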

For a further data set, the system named is Punta Toro virus. In words: Antiviral activity against Punta Toro virus. The data set is classed as functional, organism-based.
For the next data set, the system named is Sindbis virus. Description: Antiviral activity against Sindbis virus. The data set is classed as functional, organism-based.
Data set [4] deals with Mammalian orthoreovirus 1. In words: Antiviral activity against Reovirus 1. The data set is classed as functional, organism-based.
A further data set concerns Human respirovirus 3. In words: Antiviral activity against Parainfluenza virus 3. The data set is classed as functional, organism-based.
The next data set relates to Influenza B virus. Description: Antiviral activity against influenza B virus. In kind it is functional, organism-based.
Data set [5] relates to Influenza A virus. Description: Antiviral activity against Influenza A virus H3N2. In kind it is functional, organism-based.
The test system of data set [6] is Influenza A virus. In words: Antiviral activity against Influenza A virus H1N1. The data set is classed as functional, organism-based.
Data set [7] deals with Respiratory syncytial virus. Description: Antiviral activity against Respiratory syncytial virus. In kind it is functional, organism-based.
A further data set has as its system Coxsackievirus B4. In words: Antiviral activity against Coxsackievirus B4. In kind it is functional, organism-based.
In data set [8] the test system is Vesicular stomatitis virus. Description: Antiviral activity against Vesicular stomatitis virus. The data set is classed as functional, organism-based.
A further data set deals with Vaccinia virus. In words: Antiviral activity against Vaccinia virus. In kind it is functional, organism-based. The note with it: Orthopoxvirus vaccinia.
A further data set concerns Human alphaherpesvirus 2. Description: Antiviral activity against Human herpesvirus 2. In kind it is functional, organism-based. The gist of the method:
(§1)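 Confluent HEL, Vero, HeLa or MDCK monolayers (cell type per virus not specified) were inoculated with 100 CCID50 of virus, with a range of compound concentrations. Strains were HSV-1 KOS and TK− ACV-resistant KOS, HSV-2 Lyons and G, and HCMV AD-169 and Davis. Cytopathicity or plaques were scored once complete in untreated infected controls.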

The next data set has as its system Human alphaherpesvirus 1. In words: Antiviral activity against Human herpesvirus 1. The data set is classed as functional, organism-based. In short, it runs like this: as §1
The next data set concerns Feline coronavirus. Description: Antiviral activity against Feline coronavirus. The data set is classed as functional, organism-based.

`Cc1ccc(OCCn2ccc(=O)n(Cc3cccc(C)c3)c2=O)cc1`: the pKi in [1] is 5.18. The selectivity ratio in data set [2] is not below 11. The same compound returned a CC50 in the data set with MT4 not below 38 µM. Further, the pEC50 in data set [3] is 5.47. Also, the result (in the data set on Human alphaherpesvirus 3; with Punta Toro virus; with Sindbis virus; in data set [4]; with Human respirovirus 3; in the data set with Influenza B virus) was inactive. In addition, the outcome (with Influenza A virus [5]; in the data set on Influenza A virus [6]; in [7]; with Coxsackievirus B4; in data set [8]; in the data set on Vaccinia virus) was inactive. Besides, the result with Human alphaherpesvirus 2, in the data set on Human alphaherpesvirus 1 and with Feline coronavirus was inactive.

In [1], `N#Cc1ccc(OCCn2ccc(=O)n(Cc3ccccc3)c2=O)cc1` had a pKi of 4.29. Also, the selectivity ratio in [2] amounted to 3.9. In the data set with MT4, this compound returned a CC50 of 166 µM. For the same compound, in [3], the pEC50 is 4.37. Besides, the result (with Human alphaherpesvirus 3; with Punta Toro virus; with Sindbis virus; in [4]; in the data set on Human respirovirus 3; in the data set on Influenza B virus) was inactive. Moreover, the result (in the data set with Influenza A virus [5]; in the data set on Influenza A virus [6]; in [7]; in the data set with Coxsackievirus B4; in [8]; in the data set with Vaccinia virus) was inactive. Moreover, the outcome in the data set with Human alphaherpesvirus 2, in the data set on Human alphaherpesvirus 1 and in the data set with Feline coronavirus was inactive.

In turn, `Cc1ccc(OCCn2ccc(=O)n(C(C)c3ccccc3)c2=O)cc1` (centres undefined) gave a negative-log Ki (pKi) in [1] of 4.92. Further, the selectivity ratio in [2] amounted to 20. For the same compound, in the data set with MT4, the CC50 amounted to 132 µM. Further, the pEC50 in data set [3] is 5.19. Further, the result (in the data set on Human alphaherpesvirus 3; with Punta Toro virus; in the data set with Sindbis virus; in [4]; in the data set with Human respirovirus 3; with Influenza B virus) was inactive. For the same compound, the result (in the data set with Influenza A virus [5]; in the data set with Influenza A virus [6]; in data set [7]; with Coxsackievirus B4; in [8]; in the data set on Vaccinia virus) was inactive. In addition, the outcome in the data set with Human alphaherpesvirus 2, in the data set with Human alphaherpesvirus 1 and with Feline coronavirus was inactive.

`Cc1cccc(OCCn2ccc(=O)n(Cc3ccccc3)c2=O)c1`: the pKi in data set [1] is less than 4.00. For the same compound, in data set [2], the selectivity ratio stood at 6.7. In addition, the midpoint of cytotoxicity in the data set on MT4, the CC50, lay at 207 µM. The pEC50 in data set [3] is 4.51. Besides, the outcome (in the data set with Human alphaherpesvirus 3; in the data set on Punta Toro virus; with Sindbis virus; in data set [4]; in the data set on Human respirovirus 3; in the data set with Influenza B virus) was inactive. Besides, the result (in the data set on Influenza A virus [5]; in the data set with Influenza A virus [6]; in data set [7]; in the data set with Coxsackievirus B4; in data set [8]; with Vaccinia virus) was inactive. Further, the result in the data set with Human alphaherpesvirus 2, with Human alphaherpesvirus 1 and in the data set with Feline coronavirus was inactive.

For `O=c1ccn(CCOc2ccccc2)c(=O)n1Cc1ccccc1`, the negative logarithm of the Ki (pKi) in [1] is 4.17. Besides, in data set [2], the selectivity ratio is 20. This compound yielded a CC50 in the data set on MT4 of 193 µM. The pEC50 in data set [3] is 5.02. For the same compound, the outcome (with Human alphaherpesvirus 3; with Punta Toro virus; in the data set with Sindbis virus; in data set [4]; in the data set on Human respirovirus 3; in the data set with Influenza B virus) was inactive. In addition, the result (in the data set with Influenza A virus [5]; with Influenza A virus [6]; in [7]; in the data set with Coxsackievirus B4; in [8]; in the data set on Vaccinia virus) was inactive. Further, the outcome in the data set on Human alphaherpesvirus 2, in the data set on Human alphaherpesvirus 1 and with Feline coronavirus was inactive.

In [1], `O=c1ccn(CCOc2ccc(-c3ccccc3)cc2)c(=O)n1Cc1ccccc1` had a pKi of 5.09. Moreover, the selectivity ratio in [2] was 3.8. The compound also showed a CC50 with MT4 of 31 µM. Also, in [3], the pEC50 is 5.08. Moreover, the result (in the data set with Human alphaherpesvirus 3; in the data set with Punta Toro virus; in the data set with Sindbis virus; in data set [4]; with Human respirovirus 3; in the data set with Influenza B virus) was inactive. In addition, the result (in the data set with Influenza A virus [5]; in the data set with Influenza A virus [6]; in data set [7]; with Coxsackievirus B4; in [8]; in the data set on Vaccinia virus) was inactive. Moreover, the outcome in the data set with Human alphaherpesvirus 2, in the data set on Human alphaherpesvirus 1 and in the data set on Feline coronavirus was inactive.

For the compound `O=c1ccn(CCOc2ccc(F)cc2)c(=O)n1Cc1ccccc1`, the pKi in data set [1] was 4.15. The selectivity ratio in [2] stood at 6.9. The compound further returned a CC50 in the data set on MT4 of 187 µM. Besides, in data set [3], the pEC50 was 4.57. The result (in the data set on Human alphaherpesvirus 3; in the data set on Punta Toro virus; with Sindbis virus; in [4]; with Human respirovirus 3; in the data set with Influenza B virus) was inactive. Further, the outcome (with Influenza A virus [5]; with Influenza A virus [6]; in data set [7]; in the data set with Coxsackievirus B4; in data set [8]; in the data set on Vaccinia virus) was inactive. Further, the result in the data set with Human alphaherpesvirus 2, in the data set with Human alphaherpesvirus 1 and in the data set on Feline coronavirus was inactive.

In data set [1], `Cc1ccc(OCCn2cc(C)c(=O)n(Cc3ccccc3)c2=O)cc1` had a pKi of 6.00. Moreover, in the data set with MT4, the CC50 was more than 356 µM. In data set [3], the pEC50 was less than 3.45. Further, the outcome (in the data set with Human alphaherpesvirus 3; in the data set on Punta Toro virus; in the data set with Sindbis virus; in data set [4]; in the data set with Human respirovirus 3; in the data set on Influenza B virus) was inactive. Also, the result (in the data set on Influenza A virus [5]; in the data set on Influenza A virus [6]; in [7]; in the data set with Coxsackievirus B4; in [8]; with Vaccinia virus) was inactive. The outcome in the data set with Human alphaherpesvirus 2, with Human alphaherpesvirus 1 and with Feline coronavirus was inactive.

Take `Cc1cc(C)cc(OCCn2ccc(=O)n(Cc3ccccc3)c2=O)c1`: the pKi in data set [1] was less than 4.00. This compound returned a CC50 in the data set with MT4 of 46 µM. Further, the pEC50 in data set [3] is less than 4.34. Moreover, the outcome (in the data set with Human alphaherpesvirus 3; in the data set on Punta Toro virus; in the data set with Sindbis virus; in data set [4]; in the data set with Human respirovirus 3; in the data set on Influenza B virus) was inactive. Also, the outcome (with Influenza A virus [5]; with Influenza A virus [6]; in [7]; in the data set with Coxsackievirus B4; in data set [8]; in the data set on Vaccinia virus) was inactive. For the same compound, the result with Human alphaherpesvirus 2, with Human alphaherpesvirus 1 and in the data set on Feline coronavirus was inactive.

In general, pKi refers to −log10 of the Ki, conventionally taken in molar units. In general, CC50 refers to the concentration at which the toxic effect on the cells reaches its halfway point. The low end stands for greater toxicity to the cells, the high end for lower toxicity to the cells. What is called pEC50 is the EC50 on a negative log10 scale, so that one unit is a factor of ten.
